The source of these data is ChEMBL document CHEMBL1149292, “A rational utilization of high-throughput screening affords selective, orally bioavailable 1-benzyl-3-carboxyazetidine sphingosine-1-phosphate-1 receptor agonists” (J Med Chem, 2004).

Test [1] deals with T1, Sphingosine 1-phosphate receptor 1 (Homo sapiens, UniProt P21453). Kind of test: Displacement of [33P]sphingosine 1 phosphate from human S1P1 receptor expressed in CHO cells. The class given is cell-based.
The target in test [2] is Sphingosine 1-phosphate receptor 2 (Homo sapiens, UniProt O95136). The test is described as follows: Displacement of [33P]sphingosine 1 phosphate from human S1P2 receptor expressed in CHO cells. The class given is cell-based.
Sphingosine 1-phosphate receptor 2, sequence (O95136 whole entry): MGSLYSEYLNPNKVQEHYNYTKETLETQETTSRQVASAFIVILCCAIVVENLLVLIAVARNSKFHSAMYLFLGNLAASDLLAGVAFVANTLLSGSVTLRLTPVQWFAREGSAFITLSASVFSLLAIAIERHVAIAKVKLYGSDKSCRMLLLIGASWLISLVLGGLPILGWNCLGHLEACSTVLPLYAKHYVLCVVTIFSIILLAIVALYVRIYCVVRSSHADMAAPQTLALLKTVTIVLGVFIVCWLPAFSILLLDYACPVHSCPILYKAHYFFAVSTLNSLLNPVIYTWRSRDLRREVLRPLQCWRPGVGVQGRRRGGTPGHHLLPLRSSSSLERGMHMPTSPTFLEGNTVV
In test [3] the target is Sphingosine 1-phosphate receptor 3 (Homo sapiens, UniProt Q99500). Kind of test: Displacement of [33P]sphingosine 1 phosphate from human S1P3 receptor expressed in CHO cells. The class given is cell-based.
Sphingosine 1-phosphate receptor 3, sequence (Q99500 whole entry): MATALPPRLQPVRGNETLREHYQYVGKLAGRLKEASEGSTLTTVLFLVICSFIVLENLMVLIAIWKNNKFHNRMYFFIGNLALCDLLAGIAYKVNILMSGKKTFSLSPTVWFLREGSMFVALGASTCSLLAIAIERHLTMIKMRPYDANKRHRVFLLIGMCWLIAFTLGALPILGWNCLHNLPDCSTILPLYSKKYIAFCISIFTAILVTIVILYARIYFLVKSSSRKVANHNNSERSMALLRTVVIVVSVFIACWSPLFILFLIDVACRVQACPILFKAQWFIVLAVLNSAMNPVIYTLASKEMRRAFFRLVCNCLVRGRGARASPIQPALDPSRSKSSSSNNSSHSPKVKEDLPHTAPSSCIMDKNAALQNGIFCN
The target of test [4] is T2, Sphingosine 1-phosphate receptor 4 (Homo sapiens, UniProt O95977).
T2 sequence (O95977 whole entry): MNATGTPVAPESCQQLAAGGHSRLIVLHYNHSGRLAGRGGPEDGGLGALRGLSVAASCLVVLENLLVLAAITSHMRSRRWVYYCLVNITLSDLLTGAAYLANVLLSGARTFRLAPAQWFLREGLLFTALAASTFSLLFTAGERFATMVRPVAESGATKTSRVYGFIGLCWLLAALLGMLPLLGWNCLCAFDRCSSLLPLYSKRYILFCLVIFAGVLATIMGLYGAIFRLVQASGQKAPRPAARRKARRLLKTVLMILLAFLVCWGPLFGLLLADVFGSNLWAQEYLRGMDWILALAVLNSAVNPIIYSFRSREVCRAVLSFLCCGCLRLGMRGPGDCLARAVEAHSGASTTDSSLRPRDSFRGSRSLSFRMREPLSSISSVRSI
Kind of test: Displacement of [33P]sphingosine 1 phosphate from human S1P4 receptor expressed in CHO cells. The class given is cell-based. In a few lines:
(§1)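 Competition binding with [33P]-labeled S1P on membranes of CHO cells stably expressing each human S1P receptor. Values are the mean of n = 3 determinations.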

Test [5] deals with Sphingosine 1-phosphate receptor 5 (Homo sapiens, UniProt Q9H228). The test is described as follows: Displacement of [33P]sphingosine 1 phosphate from human S1P5 receptor expressed in CHO cells. It is filed as cell-based. In a few lines: as §1
Sphingosine 1-phosphate receptor 5, sequence (Q9H228 whole entry): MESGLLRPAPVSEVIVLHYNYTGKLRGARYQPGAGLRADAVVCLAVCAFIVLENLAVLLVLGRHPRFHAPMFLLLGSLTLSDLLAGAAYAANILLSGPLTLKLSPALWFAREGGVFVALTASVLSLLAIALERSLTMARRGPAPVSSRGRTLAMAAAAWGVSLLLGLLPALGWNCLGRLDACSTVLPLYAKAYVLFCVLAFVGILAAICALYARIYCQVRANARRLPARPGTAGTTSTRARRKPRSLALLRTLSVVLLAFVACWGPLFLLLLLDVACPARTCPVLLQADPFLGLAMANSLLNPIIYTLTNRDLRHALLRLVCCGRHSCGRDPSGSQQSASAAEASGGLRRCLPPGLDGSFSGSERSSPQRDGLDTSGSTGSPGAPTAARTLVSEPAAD
For test [6], the target named is T1, Sphingosine 1-phosphate receptor 1. The test is described as follows: Activity at human S1P1 receptor expressed in CHO cells by [35S]GTPgammaS binding assay. It is filed as functional, cell-based. The procedure, abridged: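 Agonism measured as ligand-induced [35S]-GTPγS binding to membranes of CHO cells stably expressing the human S1P receptor.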

T1 sequence (P21453 whole entry): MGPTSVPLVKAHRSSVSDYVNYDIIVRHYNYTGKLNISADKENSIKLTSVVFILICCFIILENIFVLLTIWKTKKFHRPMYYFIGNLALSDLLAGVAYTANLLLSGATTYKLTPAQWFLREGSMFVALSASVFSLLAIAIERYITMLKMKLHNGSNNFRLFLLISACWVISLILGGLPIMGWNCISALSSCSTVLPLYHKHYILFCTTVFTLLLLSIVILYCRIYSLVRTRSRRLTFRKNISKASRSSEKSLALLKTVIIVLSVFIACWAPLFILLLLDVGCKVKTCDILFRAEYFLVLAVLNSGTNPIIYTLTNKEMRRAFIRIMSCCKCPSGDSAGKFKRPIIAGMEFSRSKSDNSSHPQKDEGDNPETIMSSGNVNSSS

One may read the IC50 as the concentration that inhibits the measured activity by half. A high value points to weaker potency in that assay. What is called EC50 is the concentration needed to bring the measured effect to its halfway point. The low end stands for a more potent agent, the high end for a less potent agent. On to `O=C(O)C1CN(Cc2ccc(OCc3cc(-c4ccccc4)c(C(F)(F)F)s3)c(Br)c2)C1`, for which the IC50 in test [1] was 13 nM (antagonist); in test [2], greater than 10000 nM; in test [3], greater than 10000 nM; in test [4] it was 2400 nM (antagonist); in test [5] it was 53 nM (antagonist). Besides, the EC50 in test [6] is reported as 3.3 nM (agonist).
In the case of `FC(F)(F)c1cccc(-c2noc(-c3cc(-c4ccccc4)c(C(F)(F)F)s3)n2)c1`, the IC50 in test [2] was greater than 10000 nM; in test [3] it was greater than 10000 nM; in test [4], greater than 10000 nM; in test [5] it was 4600 nM (antagonist).
For the compound `O=C(O)C1CN(Cc2ccc(OCc3cc(-c4ccccc4)c(C(F)(F)F)s3)c(C(F)(F)F)c2)C1`, the IC50 in test [1] is 7.7 nM (antagonist); in test [2], greater than 10000 nM; in test [3], greater than 10000 nM; in test [4], 340 nM (antagonist); in test [5], 21 nM (antagonist). The EC50 in test [6] was 5.9 nM (agonist).
As to `FC(F)(F)c1sc(-c2nc(-c3ccc(Cl)cc3Cl)no2)cc1-c1ccccc1`, the IC50 in test [1] was 78 nM (antagonist); in test [2], greater than 10000 nM; in test [3], greater than 10000 nM; in test [4], greater than 10000 nM; in test [5], greater than 10000 nM.
Consider `COc1cc(CN2CC(C(=O)O)C2)ccc1OCc1cc(-c2ccccc2)c(C(F)(F)F)s1`, for which the IC50 is 33 nM (antagonist) in test [1]; greater than 10000 nM in test [2]; greater than 10000 nM in test [3]; 2800 nM (antagonist) in test [4]; 77 nM (antagonist) in test [5]. Also, in test [6], the EC50 is given as 47 nM (agonist).
Consider `CCCCCCCCCc1ccc(CN2CCC(P(=O)(O)O)C2)cc1` (stereo not given), for which the IC50 is 6.9 nM (antagonist) in test [1]; greater than 10000 nM in test [2]; 220 nM (antagonist) in test [3]; 45 nM (antagonist) in test [4]; 6.3 nM (antagonist) in test [5].
In the case of `CCCCCCCCCCCCC/C=C/[C@@H](O)[C@@H](N)COP(=O)(O)O`, the IC50 is on record as 0.67 nM (antagonist) in test [1], 0.26 nM (antagonist) in test [3] and 34 nM (antagonist) in test [4].
Take `CCCCCCCCOc1c(Br)cc(CNCCCP(=O)(O)O)cc1OC`: in test [4], the IC50 is 80 nM (antagonist).
On to `FC(F)(F)c1sc(-c2nc(-c3ccccc3)no2)cc1-c1ccccc1`, for which the IC50 is 25 nM (antagonist) in test [1]; greater than 10000 nM in test [2]; greater than 10000 nM in test [3]; greater than 10000 nM in test [4]; greater than 10000 nM in test [5].
`O=C(O)C1CN(Cc2cc(Cl)c(OCc3cc(-c4ccccc4)c(C(F)(F)F)s3)c(Cl)c2)C1`: the half-inhibitory concentration (IC50) is 7.5 nM (antagonist) in test [1]; greater than 10000 nM in test [2]; greater than 10000 nM in test [3]; 640 nM (antagonist) in test [4]; 33 nM (antagonist) in test [5]. In addition, in test [6], the concentration for a half-maximal effect (EC50) is 2.7 nM (agonist).
Consider `Cc1cc(CN2CC(C(=O)O)C2)cc(C)c1OCc1cc(-c2ccccc2)c(C(F)(F)F)s1`, for which the IC50 in test [1] is 4 nM (antagonist); in test [2], greater than 10000 nM; in test [3], 10000 nM; in test [4], 120 nM (antagonist); in test [5], 12 nM (antagonist). In test [6], the EC50 was 1.3 nM (agonist).
As for `O=C(O)C1CCN(Cc2ccc(OCc3cc(-c4ccccc4)c(C(F)(F)F)s3)cc2)C1` (stereo not given), the IC50 is 4.3 nM (antagonist) in test [1]; greater than 10000 nM in test [2]; 1000 nM (antagonist) in test [3]; 790 nM (antagonist) in test [4]; 120 nM (antagonist) in test [5]. Moreover, the EC50 in test [6] is 2.4 nM (agonist).
`CCc1cc(CN2CC(C(=O)O)C2)ccc1OCc1cc(-c2ccccc2)c(C(F)(F)F)s1`: the IC50 in test [1] was 3.5 nM (antagonist); in test [2], greater than 10000 nM; in test [3], 4300 nM (antagonist); in test [4], greater than 10000 nM; in test [5] it was 10 nM (antagonist). Further, the EC50 in test [6] is 1.4 nM (agonist).
